Assay outcomes from PubChem.
Only some compounds are listed: those with a hit (about 4.1% of all), similar ones and a draw of the others.
KCNK9 block – KCNK9 potassium channel inhibitors, primary screen, HEK293 cells, thallium flux. FluxOR thallium flux fluorescence; hits give low values. B-score at 10 µM. hit rate 1.2% among 310,000;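 active = ratio B-score over 3 SD below the library mean, with starting fluorescence within 5 SD of its mean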;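 note: negative B-score means less thallium flux so channel inhibition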
KCNQ1 inh – inhibitors of human KCNQ1 channel, primary screen, cell-based, thallium flux, high-throughput; B-score at 10 µM; hit rate 1.3% among 310,000; Potassium voltage-gated channel subfamily KQT member 1 (Homo sapiens), P51787; CHO-K1 KCNQ1, FluxOR thallium flux fluorescence; hits give high values;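 active = compounds whose thallium flux B-score, printed positive for inhibition, exceeds three library SD while starting fluorescence stays within three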;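 note: channel opened by potassium depolarization with thallium stimulus after 20 min compound exposure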
KCNQ1 pot – potentiators or activators of KCNQ1 channel, primary screen, cell-based, thallium flux, high-throughput; Potassium voltage-gated channel subfamily KQT member 1 (Homo sapiens), P51787; CHO-K1 KCNQ1, thallium flux FluxOR fluorescence; hits give high values; B-score at 10 µM; hit rate 0.35% among 310,000; AID 2648, 2010;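 active = fluorescence ratio B-score, a plate-corrected score, at least three library SD, with initial intensity B-score within 5 SD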
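System: Stable KCNQ1 CHO-K1 line | Incubation: 90 min dye loading and 20 min compound exposure, both at room temperature | Measure: Ratio B score | Medium: Assay buffer for compound exposure, DMSO matched across wells | Compound dosing: Single-concentration screen | Probe or stimulus: K+/Tl+ depolarizing stimulus | Measured by: Kinetic FluxOR fluorescence, 10 s baseline plus 110 s post-stimulus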
KCNK3 block – human KCNK3 channel inhibitors, primary screen, CHO cells, FluxOR thallium flux, B-score. FluxOR fluorescence; hits give low values. B-score at 10 µM. hit rate 0.84% among 340,000;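 active = B-score under library mean minus 4 SD, starting fluorescence ratio at most library mean plus 5 SD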;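 note: more negative B-score means stronger inhibition of thallium flux through KCNK3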
KCC2 mod – KCC2 cotransporter modulators, thallium flux, primary screen, cell-based, HEK293 KCC2, FluoZin-2 fluorescence, MLSMR | Solute carrier family 12 member 5 (Homo sapiens), Q9H2X9 | KCC2 cells, thallium flux FluoZin-2 fluorescence | B-score of Tl+ flux slope (higher = more flux/activation; lower = inhibition) at 10 µM | hit rate 2.2% among 190,000 | AID 1456, 2008;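 active = thallium flux slope and its plate-corrected score both differing from the plate sample mean at a set confidence after two filtering rounds, in either direction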;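 note: slope of fluorescence scaled to starting intensity during 10 to 20 s after thallium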
hERG rescue – hERG rescue from dofetilide block, primary screen, cell-based, CHO-hERG, FluxOR thallium flux, dofetilide IC70; activation (rescue from dofetilide block), less the hit threshold, % at 10 µM; Voltage-gated inwardly rectifying potassium channel KCNH2 (Homo sapiens), Q12809; hit rate 0.51% among 310,000; AID 1511, 2009; dofetilide IC70 present;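 active = activation above the mean of controls blocked by dofetilide plus 5 SD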;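 note: thallium influx through hERG after potassium depolarization seen as dye fluorescence rise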
KCC2 secondary – KCC2 modulators in sodium-free buffer, confirmation, cell-based, HEK293 KCC2, thallium flux, secondary assay | shares compounds with KCC2 mod | FluoZin2 fluorescence; hits give high values | hit rate 15% among 3,700 | AID 1713, 2009 | normalised thallium flux (F/F0 slope) at 10 µM;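 active = thallium flux slope above the same plate's solvent-only control mean plus 3 SD; inconclusive = the two replicate wells disagree; inactive = no significant difference from solvent-only control wells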
KCC2 bumet counter – thallium flux persisting under bumetanide in KCC2 cells, confirmation, counter-screen for KCC2 modulator project, cell-based, HEK293 KCC2, FluoZin2, secondary assay 3. HEK293-KCC2 + bumetanide/ouabain; hits give high values. normalized thallium flux at 10 µM. hit rate 49% among 3,700. AID 1714, 2009. shares compounds with KCC2 mod;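 active = thallium entry rate above the same plate's blocked-transporter control wells by more than 3 SD; inconclusive = the two repeat wells disagree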;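 note: raw slope of fluorescence over initial fluorescence between 10 and 20 s after thallium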
KCC2 sec2 – KCC2 modulators without ouabain present, confirmation, cell-based, HEK293 KCC2, thallium flux, FluoZin2, secondary assay 2; hit rate 23% among 3,700; thallium flux FluoZin2 fluorescence; actives lie on both sides; F/F0 rise rate, 10–20 s post-thallium; normalized thallium flux at 10 µM; shares compounds with KCC2 mod;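 active = thallium flux slope more than 3 SD above or below the plate's solvent-only control mean, mostly below; inconclusive = the two repeat wells disagreed; inactive = no significant shift from solvent-only controls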;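 note: raw slope with 0.1% DMSO as baseline and bumetanide as block control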
HEK counter1 – thallium flux modulation in parental HEK cells, confirmation, counter-screen for KCC2 modulator project, cell-based, counterscreen 1; shares compounds with KCC2 mod; hit rate 46% among 3,700; HEK293 parental cells, thallium flux FluoZin2, ouabain; baseline-ratio fluorescence slope, 10–20 s after thallium; thallium flux rate (normalised fluorescence) at 10 µM;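 active = thallium flux rate significantly above the same plate's solvent-only control wells, beyond their mean plus 3 SD; inconclusive = the two replicate wells gave conflicting results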
KCC2 retest ouab – KCC2 inhibitors and activators, ouabain retest, confirmation, HEK-KCC2 cells. shares compounds with KCC2 mod. HEK293-KCC2, thallium flux FluoZin2 fluorescence; bidirectional: low = inhibitor, high = activator. raw Tl+ flux slope (below DMSO = inhibition, above = activation) at 10 µM. hit rate 48% among 3,700. AID 1717, 2009;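 active = thallium flux slope beyond 3 SD from same-plate DMSO control mean in most replicates, usually higher, sometimes lower; inconclusive = repeat tests gave conflicting results; inactive = no significant difference from controls in most replicates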;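 note: slope of initial-normalized fluorescence between seconds 10 and 20 after thallium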
HEK293 Tl flux2 – native HEK Tl+ uptake effects, second counter-screen – HEK cells, counterscreen 2, counter-screen for KCC2 modulator project, confirmation; HEK293 parental, thallium flux FluoZin-2 fluorescence slope; AID 1718, 2009; hit rate 33% among 3,700; thallium flux slope at 10 µM; shares compounds with KCC2 mod;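 active = thallium flux slope above the same plate's solvent-control mean plus 3 SD in both duplicate wells; inconclusive = duplicate wells that disagreed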;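 note: run without ouabain in cells lacking the KCC2 cotransporter; slope of fluorescence scaled to its starting value between 10 and 20 s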
* = called active by the depositor; i = inactive; ? = inconclusive; . = no result given.

SMILES	KCNK9 block	KCNQ1 inh	KCNQ1 pot	KCNK3 block	KCC2 mod	hERG rescue	KCC2 secondary	KCC2 bumet counter	KCC2 sec2	HEK counter1	KCC2 retest ouab	HEK293 Tl flux2
O=C(Cn1cnc2c(nnn2Cc2ccccc2)c1=O)N1CCN(c2ccccc2)CC1	i	i	i	i	-4.5*	-15	0.0065	0.0065	0.032	0.0086	0.014*	0.011
CCc1ccccc1N(CC(=O)NC1CCCCC1)C(=O)CNC(=O)c1ccco1	i	i	i	i	.	-6	.	.	.	.	.	.
COc1ccc2cc(C[C@@H]3CC[C@@H](CNC(N)=O)O3)ccc2c1	.	.	.	i	.	.	.	.	.	.	.	.
O=C(c1ccc(COc2ccccc2Br)o1)N1CCCCCC1	i	i	i	i	.	0	0.0055	0.0033*	?	0.0063*	0.016*	?
Cc1cccc(NC(=O)c2ccc(Cl)c(S(=O)(=O)N3CCCC3)c2)n1	i	i	i	i	.	-18	.	.	.	.	.	.
O=C(COc1ccc2ccccc2c1)N/N=C/c1ccccn1	i	i	i	i	-3.8*	-15	0.0048	0.0051	0.025*	0.007	?	0.01
O=C(Cn1cnc2c(nnn2-c2ccccc2)c1=O)N1CCCc2ccccc21	i	i	i	i	-0.57	-4	.	.	.	.	.	.
Cn1c(=O)c2c(nc(SCC(=O)NCc3ccco3)n2C)n(C)c1=O	i	i	i	i	5.1*	-7	0.0066	0.0037	0.032	0.0073	0.018	0.0097
CCc1cc2cccc(C)c2nc1SCC(=O)NNC(=O)c1ccco1	i	i	i	i	.	-13	0.0096	0.01*	0.032	0.011*	0.021	0.011
c1ccc(CSc2cc3ccccc3[nH]2)cc1	i	i	i	i	.	-10	.	.	.	.	.	.
CCOC(=O)C1CCN(C(=O)COc2ccc(Br)cc2Br)CC1	i	i	i	i	-0.026	-14	.	.	.	.	.	.
